{"data": "Measurements of several laboratories", "read-out": "enzyme activity", "action": "inhibitor", "CDK5 with p35": "Cyclin-dependent kinase 5, with p35 (CDK5, Homo sapiens, UniProt Q00535)", "CDK5 with p25": "Cyclin-dependent kinase 5, with p25 (CDK5, Homo sapiens, UniProt Q00535)", "note": "Each line is one published result; the experiments were not run side by side."}
{"SMILES": "CC(C)(C)c1nc2c(s1)c1nc(N)ncc1c1ccc(NS(=O)(=O)c3c(F)cccc3F)c(F)c12", "target": "CDK5 with p35", "assay": "radiometric", "conditions": "1 µM", "remaining activity [%]": 77}
{"SMILES": "CCN(CC)c1ccc(C2=NNC(=O)CC2C)cc1[N+](=O)[O-] (stereo not shown)", "target": "CDK5 with p35", "conditions": "10 µM", "remaining activity [%]": 109}
{"SMILES": "Cc1cnc(NC2CCOCC2)nc1-n1cnc(C(=O)NC(CN)c2cc(F)cc(Cl)c2)c1 (stereo not shown)", "target": "CDK5 with p35", "assay": "radiometric", "conditions": "1 µM", "remaining activity [%]": 4}
{"SMILES": "CC[C@H](C)[C@H](NC(=O)[C@H](CCC(N)=O)NC(=O)[C@H](CC(C)C)NC(=O)[C@H](CCSC)NC(=O)[C@H](CCCCN)NC(=O)[C@H](CO)NC(=O)[C@H](CO)NC(=O)[C@H](CCSC)NC(=O)[C@H](CC(C)C)NC(=O)[C@H](CC(N)=O)NC(=O)[C@@H](NC(=O)[C@@H](NC(=O)[C@H](CO)NC(=O)[C@H](CC(C)C)NC(=O)[C@H](CS)NC(=O)[C@H](CCCNC(=N)N)NC(=O)[C@H](CC(=O)O)NC(=O)[C@H](Cc1c[nH]c2ccccc12)NC(=O)[C@H](Cc1ccccc1)NC(=O)[C@H](C)NC(=O)[C@H](CCC(=O)O)NC(=O)[C@@H](N)CCCCN)C(C)C)[C@@H](C)CC)C(=O)N[C@@H](CC(N)=O)C(=O)N[C@@H](C)C(=O)O", "target": "CDK5 with p25", "assay": "radiometric", "conditions": "250 µM, 20 min", "remaining activity [%]": 41}
{"SMILES": "O=C(Nc1cnn(-c2csc(C(=O)NC3COC3)c2)c1)Nc1ccccc1Cl", "target": "CDK5 with p25", "conditions": "5 µM", "remaining activity [%]": 101}
{"SMILES": "COc1cc(Cl)c(C(=O)N[C@@H](CN[C@H]2CC[C@@H](N)CC2)Cc2ccc(C#N)cc2)cc1-c1ccc(CN[C@H](C)c2ccc(C)cc2)o1", "target": "CDK5 with p35", "conditions": "1 µM", "remaining activity [%]": 88}
{"SMILES": "Cc1sc(C(=O)NC2COC2)cc1-n1cc(NC(=O)Nc2c(F)cccc2Cl)cn1", "target": "CDK5 with p25", "conditions": "10 µM", "remaining activity [%]": 97.6}
{"SMILES": "CC(C)(O)[C@H]1CC[C@H](Nc2ccc3ncc(-c4cccc(C(F)(F)F)c4)n3n2)CC1", "target": "CDK5 with p35", "conditions": "1 µM", "remaining activity [%]": 97.7}
{"SMILES": "O=C(Nc1cnn(-c2csc(C(=O)NC3COC3)c2)c1)Nc1c(F)cccc1Cl", "target": "CDK5 with p25", "conditions": "5 µM", "remaining activity [%]": 88.2}
{"SMILES": "CCCOc1ccc(OC)c(F)c1C(=O)c1ccc(C(=O)N[C@@H]2CNC[C@H]2NC(=O)c2ccc3[nH]ncc3c2)cc1", "target": "CDK5 with p25", "conditions": "50 nM", "remaining activity [%]": 114}
